Source: PMC9730744 (ACS Omega, 2022)
Marks after values point to notes of the source that are not given here.

Key:
rat synovial cells [1] = assay: LDH activity assay of synovial cells in vitro; format: cell-based; conditions: for LDH activity ± SD: 1 μM, supernatant of rat synovial cells, 48 h; for LDH content in the supernatant / damage to synovial cells (in words): compared with the normal group
Method in brief: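 Log-phase rat synovial cells (2 × 10⁴/well) were cultured 48 h at 37 °C, 5% CO₂. They then received test compound at graded concentrations, methotrexate, or DMSO vehicle for 48 h. Plates were centrifuged 10 min, and supernatant LDH was assayed with a kit. Activity (U/L) = [(OD sample − OD control)/([…] − OD blank)] × 0.2 mM × 1000. Three independent experiments, each in triplicate.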

[2] = Acute toxicity test in mice; conditions: both, mouse, in vivo, po
Method in brief: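 Single oral gavage of 0.4 mL test substance to SPF mice (18–22 g) after 1-week acclimatization at 22 ± 2 °C on a 12 h light/dark cycle. Mice were randomized into 10 groups, half male and half female, fasted 8 h before dosing and 2 h after. Mortality, death time and signs of poisoning were recorded over 14 days, and LD50 was taken as the acute toxicity measure.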

rat synovial cells [3] = assay: Morphology of rat synovial cells in vitro; format: cell-based; conditions: 1 μM, 48 h, Figure 3
Method in brief: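 Synovial cells at 70–80% confluence were detached with 0.25% trypsin and seeded at 5000 cells/well in 24-well plates. Groups received test compound (1 μM), methotrexate (1 μM) or DMSO, with an untreated normal group. After 48 h culture, morphology was examined by cell imaging analysis.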

[4] = system: TLR4, MyD88, NF-κB, and IκB in rat synovial cells; assay: TLR4/NF-κB signaling pathway protein expression in rat synovial cells; format: cell-based; conditions: 1 μM, LPS 1 μg·mL^–1, compared with the LPS group, p < 0.01
Method in brief: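 Synovial cells (5000/well) were cultured 24 h, stimulated with LPS (1 μg·mL⁻¹) for 24 h, then treated with test compound at 1 μM for 24 h. Cells were fixed in 4% fixative for 45 min, permeabilized with 0.25% Triton for 15 min and blocked with 5% BSA for 10 min. Rabbit anti-rat primaries (1:100 or 1:200) were applied overnight at 4 °C, then FITC goat anti-rabbit (1:400, 30 min, 37 °C) and DAPI (1:800). Read-out was mean fluorescence intensity.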

[5] = system: CFA-induced arthritis in rats; assay: Complete Freund's adjuvant induced arthritis in rats; format: in vivo, rat; conditions: for IL-6 content in serum after treatment / TNF-α content in serum after treatment: high dose (100 mg·kg^–1·d^–1) and low dose (50 mg·kg^–1·d^–1); for IL-6 content in serum after treatment: Figure 4c; for TNF-α content in serum after treatment: Figure 4d; for change of paw volume before and after treatment: oral
Method in brief: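 SPF adult rats (200 ± 20 g) were acclimatized 2 weeks at 22 ± 3 °C and 40–70% humidity. Arthritis was induced with 0.1 mL CFA injected 2 cm from the tail root; the normal group received saline. From day 14 after induction, rats were dosed orally at 50 or 100 mg·kg⁻¹·d⁻¹ daily for 14 days. Paw volume was measured by toe volume meter before induction and on dosing days 1 and 14.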

[6] = system: TNF-α, IL-1β, and IL-6 in rat synovial cells; assay: Inflammatory cytokines in the rat synovial cell supernatant; format: cell-based; conditions: 1 μM, LPS 1 μg·mL^–1, compared with the LPS group, p < 0.01
Method in brief: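 After 24 h they were stimulated with LPS (1 μg·mL⁻¹) for 24 h, then treated with test compound or methotrexate at 1 μM for 24 h. Supernatant was centrifuged at 3000 rpm for 15 min, and TNF-α, IL-1β and IL-6 were measured by ELISA. Three independent experiments, each in triplicate.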

rat synovial cells [7] = conditions: read-out: IC50, growth of synovial cells; cited from earlier work
[8] = 50 mg·kg^–1·d^–1 for 14 days, Figure 4a

SMILES	LDH activity ± SD (rat synovial cells [1])	LDH content in the supernatant / damage to synovial cells (in words) (rat synovial cells [1])	LD50 at 14 days [2] [mg/kg]	morphology of rat synovial cells (rat synovial cells [3])	expression of MyD88 [4]	expression of NF-κB [4]	expression of TLR4 [4]	expression of the IκB protein [4]	IL-6 content in serum after treatment [5]	TNF-α content in serum after treatment [5]	change of paw volume before and after treatment [5, 8]	change of paw volume before and after treatment ([5]; 100 mg·kg^–1·d^–1 for 14 days, Figure 4b)	content of IL-1β in the supernatant [6]	content of IL-6 in the supernatant [6]	content of TNF-α in the supernatant [6]	IC50 (rat synovial cells [7]) [µM]
O=C1C=C2CC[C@@H](C(=O)O)CC2C(=O)C1 (stereo partly drawn) [Compound 21]	297.79 ± 49.6 U/L	little damage to synovial cells														
CCOC(=O)[C@@H]1CCC2=CC(=O)CC(=O)C2C1 (stereo partly drawn) [Compound 23]	342.78 ± 22.74 ^c U/L	little damage to synovial cells	2307 ± 7.37	significant concentration dependence on synovial cell injury												
O=C1C=C2CC[C@@H](C3CCC(=O)CC3)CC2C(=O)C1 (stereo partly drawn) [Compound 28, (7R)-7-(4-oxocyclohexyl)-6,7,8,8a-tetrahydronaphthalene-1, 3 (2H, 5H)-dione]	375.29 ± 17.87 ^c U/L	little damage to synovial cells		significant concentration dependence on synovial cell injury												
O=C1C=C2CC[C@@H](O)CC2C(=O)C1 (stereo partly drawn) [Compound 32, (7R)-7-hydroxy-6,7,8,8a-tetrahydronaphthalene-1, 3 (2H, 5H)-dione]	307.02 ± 30.86 ^c U/L	little damage to synovial cells	2658 ± 9.06	significant concentration dependence on synovial cell injury	significantly downregulated	significantly downregulated	significantly downregulated	significantly upregulated	basically at a low level	decreased	little change	hardly changed	significantly decreased	significantly decreased	significantly decreased	
CC(=O)N[C@@H]1CCC2=CC(=O)CC(=O)C2C1 (stereo partly drawn) [Compound 33]	264.24 ± 27.71 U/L	little damage to synovial cells														
O=C1C=C2CCC(F)(F)CC2C(=O)C1 (stereo not drawn) [Compound 36, 7,7-difluoro-6,7,8,8a-tetrahydronaphthalene-1,3 (2H, 5H)-dione]	292.07 ± 31.56 U/L	little damage to synovial cells	2709 ± 8.63	significant concentration dependence on synovial cell injury												
CC(C)[C@H]1CC[C@]2(C)C(=O)CCC(=O)C=C12 [Dysodensiol K]																11.8 ± 0.23
CN(Cc1cnc2nc(N)nc(N)c2n1)c1ccc(C(=O)N[C@@H](CCC(=O)O)C(=O)O)cc1 [methotrexate, reference compound]	438.75 ± 11.50 ^c U/L	significantly increased	1368 ± 5.34	significantly damaged	significantly downregulated	significantly downregulated	significantly downregulated	significantly upregulated	basically at a low level	decreased	significant volume change		significantly decreased	significantly decreased	significantly decreased	
